Test [1] deals with Staphylococcus aureus. The experiment in a line: Antibacterial activity against methicillin-sensitive Staphylococcus aureus after 24 hrs by NCCLS method. It is filed as functional. An outline of the steps:
(§1)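 Broth microdilution in Mueller-Hinton broth. Stocks at 1280 µg/mL in aqueous 10-20% DMSO were diluted to 128 µg/mL, then serially 2-fold diluted giving final concentrations of 64 down to 0.125 µg/mL. Overnight MHB cultures were diluted to 10^6~10^7 CFU/mL, and 100 µL was added per well. Plates ran 24 h at 37°C. MIC was read from OD against an MHB blank, in triplicate.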

The test system of test [2] is Staphylococcus aureus. In words: Antibacterial activity against methicillin-resistant Staphylococcus aureus after 24 hrs by NCCLS method. It is filed as functional. An outline of the steps: (§2)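 Broth microdilution in Mueller-Hinton broth. Stocks at 1280 µg/mL in aqueous 10-20% DMSO, diluted to 128 µg/mL, then 2-fold serially to final 64 down to 0.125 µg/mL. Overnight MHB cultures diluted to 10^6~10^7 CFU/mL and added 1:1 to compound. Incubated 24 h at 37°C. MIC read from OD against MHB blank. Three parallels per concentration.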

Test [3] deals with Staphylococcus epidermidis. The experiment in a line: Antibacterial activity against methicillin-sensitive Staphylococcus epidermidis after 24 hrs by NCCLS method. It is filed as functional. An outline of the steps: as §2
Test [4] relates to Staphylococcus epidermidis. The experiment in a line: Antibacterial activity against methicillin-resistant Staphylococcus epidermidis after 24 hrs by NCCLS method. The test is classed as functional. An outline of the steps:
as §2

Test [5] relates to Enterococcus faecium. In words: Antibacterial activity against Enterococcus faecium after 24 hrs by NCCLS method. The test is classed as functional. An outline of the steps:
as §1

For test [6], the system named is Enterococcus faecalis. In words: Antibacterial activity against Enterococcus faecalis after 24 hrs by NCCLS method. The test is classed as functional. An outline of the steps:
as §1

Test [7] deals with Escherichia coli. The experiment in a line: Antibacterial activity against Escherichia coli ATCC 11775 after 24 hrs by NCCLS method. The test is classed as functional. To be noted: DSM 30083 = JCM 1649 = ATCC 11775, 24 h. An outline of the steps:
as §1

For test [8], the system named is Pasteurella multocida. In words: Antibacterial activity against Pasteurella multocida after 24 hrs by NCCLS method. The test is classed as functional. An outline of the steps:
as §1

Test [9] relates to Staphylococcus aureus. In words: Antibacterial activity against methicillin-resistant Staphylococcus aureus clinical isolates infected in ip dosed mouse assessed as reduction in bacterial infection administered 1 hr after infection and measured after 7 days. It is filed as functional. An outline of the steps: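 Kunming mice, half male and half female, 19-23 g, 10 per group. Infected i.p. with 0.5 mL clinical MRSA isolate suspension (~10^7 CFU/mL). Single i.p. dose 1 h post-infection, five dose levels between 7.0 and 50.0 mg/kg depending on compound. Vehicle was DMSO:Tween-80:water 1:1:8, or water for valnemulin. ED50 by Probit analysis from survival after 7 days; 95% confidence ranges.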

The subject of test [10] is Escherichia coli. In words: Potency index, ratio of MIC for Valnemulin hydrochloride to MIC for test compound for antibacterial activity against Escherichia coli ATCC 11775 after 24 hrs by NCCLS method. The test is classed as functional, DSM 30083 = JCM 1649 = ATCC 11775.
The subject of test [11] is Staphylococcus aureus. The experiment in a line: Bactericidal activity against exponential phase of methicillin-resistant Staphylococcus aureus after 1 to 4 hrs by time kill kinetics assay. It is filed as functional, organism-based. An outline of the steps:
(§3)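 Exponential-phase S. aureus (4 h at 37°C, 120 rpm) diluted to ~2×10^7 CFU/mL in MHB and mixed 1:1 with MHB containing twice the desired compound concentration. Shaken at 37°C, 120 rpm. Samples at 1, 2, 3 and 4 h washed with PBS, diluted, spot-plated on MH agar, counted after ~18 h at 37°C as log10 CFU/mL. Triplicate, mean±s.d.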

Test [12] relates to Staphylococcus aureus. In words: Bactericidal activity against exponential phase of methicillin-resistant Staphylococcus aureus assessed as time required for complete bacterial killing at 8 times MIC by time kill kinetics assay. The test is classed as functional. An outline of the steps:
as §3

The test system of test [13] is Staphylococcus aureus. The experiment in a line: Bactericidal activity against exponential phase of methicillin-resistant Staphylococcus aureus assessed as time required for complete bacterial killing at 4 times MIC by time kill kinetics assay. It is filed as functional. An outline of the steps:
as §3

For test [14], the system named is Staphylococcus aureus. In words: Antibacterial activity against methicillin-resistant Staphylococcus aureus infected in Kunming mouse assessed as mouse survival at 40 mg/kg, ig qd treated for 3 consecutive days and measured during compound treatment relative to control. The test is classed as functional. The note with it: po. An outline of the steps:
(§4)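 Female Kunming mice, 22±2 g, made neutropenic with cyclophosphamide i.p., 150 mg/kg 4 days and 100 mg/kg 1 day before infection. Infected i.p. with 0.5 mL suspension of clinical MRSA isolate. Intragastric dosing at 20 or 40 mg/kg/d, starting 1 h post-infection, once daily for 3 consecutive days. Survival monitored.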

The test system of test [15] is Staphylococcus aureus. In words: Antibacterial activity against methicillin-resistant Staphylococcus aureus infected in Kunming mouse assessed as mouse survival at 40 mg/kg, ig qd treated for 3 consecutive days and measured at day 5 relative to control. It is filed as functional. The note with it: po, 120 h. An outline of the steps:
as §4

In test [16] the test system is Staphylococcus aureus. In words: Antibacterial activity against methicillin-resistant Staphylococcus aureus infected in Kunming mouse assessed as mouse survival at 40 mg/kg, ig qd treated for 3 consecutive days and measured at day 6 relative to control. The test is classed as functional. The note with it: po, 144 h. An outline of the steps: as §4
Test [17] has as its system Staphylococcus aureus. In words: Antibacterial activity against methicillin-resistant Staphylococcus aureus infected in Kunming mouse assessed as mouse survival at 20 mg/kg, ig qd treated for 3 consecutive days and measured up to 10 days relative to control. To be noted: po, 240 h. It is filed as functional. An outline of the steps:
as §4

Values after ≈ are worked out from the molar mass of the structure shown.

Usually MIC stands for the smallest concentration in the dilution series that meets the test's criterion for growth inhibition. As usually defined, the ED50 is the midpoint of the dose-response relation. Consider `C=C[C@]1(C)C[C@@H](OC(=O)CSc2nc(NC(=O)CN(CC)CC)c3cc[nH]c3n2)[C@]2(C)[C@H](C)CC[C@]3(CCC(=O)[C@H]32)[C@@H](C)[C@@H]1O`, for which the MIC in [1] worked out at 0.0625 µg/mL (≈ 0.0977 µM); in test [2] it was 0.0625 µg/mL (≈ 0.0977 µM); in [3], 0.0625 µg/mL (≈ 0.0977 µM); in test [4], 0.125 µg/mL (≈ 0.195 µM); in test [5], 0.125 µg/mL (≈ 0.195 µM); in test [6] it was 32 µg/mL (≈ 50 µM). Besides, the minimum inhibitory concentration (MIC) is 16 µg/mL (≈ 25 µM) in [7] and 64 µg/mL (≈ 100 µM) in test [8]. In addition, in [9], the ED50 is 27.7 mg/kg. Moreover, the Ratio in [10] is 2.

For `C=C[C@]1(C)C[C@@H](OC(=O)CSc2nc(NC(=O)CN3CCCC3)c3cc[nH]c3n2)[C@]2(C)[C@H](C)CC[C@]3(CCC(=O)[C@H]32)[C@@H](C)[C@@H]1O`, the MIC is 0.0625 µg/mL (≈ 0.098 µM) in test [1]; 0.0625 µg/mL (≈ 0.098 µM) in [2]; 0.0625 µg/mL (≈ 0.098 µM) in test [3]; 0.0625 µg/mL (≈ 0.098 µM) in test [4]; 0.0625 µg/mL (≈ 0.098 µM) in test [5]; 64 µg/mL (≈ 100 µM) in test [6]. Moreover, the MIC in test [7] worked out at 32 µg/mL (≈ 50.2 µM); in [8], 16 µg/mL (≈ 25.1 µM). The Activity entry in [11] was “Dose-dependent effect”. Also, the Time came out at 2 h in test [12] and 4 h in [13]. Also, in [9], the ED50 was 16 mg/kg. Besides, the results for the survival at 40 mg/kg in [14], in [15] and in [16] were > 90%, 70% and 80%, respectively. In test [17], the survival at 20 mg/kg was found to be 30%.

For the origin of these results see ChEMBL document CHEMBL4325900, “Antibacterial activity evaluation of synthetic novel pleuromutilin derivatives in vitro and in experimental infection mice” (2019).
